The source made the active and inactive calls. No cut-off for these calls is given here.
Tests used:
microRNA 21 [1] = assay: Inhibition of miR-21 RNA in human HeLa cells harboring miR-21 binding sequence in 3'-UTR of firefly luciferase gene assessed as increase in luciferase expression incubated for 48 hrs by Bright-Glo luciferase reporter gene assay relative to control; assay type: cell-based
Procedure, shortened: (§1)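 HeLa-miR21-Luc stable line (miR-21 site in the firefly luciferase 3′-UTR), 1000 cells per well. Compound or DMSO (0.1% final) added after overnight attachment, in triplicate, for 48 h. Bright-Glo luminescence was normalized to XTT viability (450 nm) and expressed as fold change relative to DMSO. At least three independent experiments.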

microRNA 21 [2] = assay: Inhibition of miR-21 RNA in human HeLa cells harboring miR-21 binding sequence in 3'-UTR of firefly luciferase gene assessed as increase in luciferase expression incubated for 48 hrs by Bright-Glo luciferase reporter gene assay; assay type: cell-based; procedure, shortened: as §1
[3] = target: Luciferin 4-monooxygenase (Photinus pyralis) (UniProt P08659); assay: Inhibition of firefly luciferase activity up to 50 uM
Sequence of Luciferin 4-monooxygenase (Photinus pyralis) (P08659 whole entry): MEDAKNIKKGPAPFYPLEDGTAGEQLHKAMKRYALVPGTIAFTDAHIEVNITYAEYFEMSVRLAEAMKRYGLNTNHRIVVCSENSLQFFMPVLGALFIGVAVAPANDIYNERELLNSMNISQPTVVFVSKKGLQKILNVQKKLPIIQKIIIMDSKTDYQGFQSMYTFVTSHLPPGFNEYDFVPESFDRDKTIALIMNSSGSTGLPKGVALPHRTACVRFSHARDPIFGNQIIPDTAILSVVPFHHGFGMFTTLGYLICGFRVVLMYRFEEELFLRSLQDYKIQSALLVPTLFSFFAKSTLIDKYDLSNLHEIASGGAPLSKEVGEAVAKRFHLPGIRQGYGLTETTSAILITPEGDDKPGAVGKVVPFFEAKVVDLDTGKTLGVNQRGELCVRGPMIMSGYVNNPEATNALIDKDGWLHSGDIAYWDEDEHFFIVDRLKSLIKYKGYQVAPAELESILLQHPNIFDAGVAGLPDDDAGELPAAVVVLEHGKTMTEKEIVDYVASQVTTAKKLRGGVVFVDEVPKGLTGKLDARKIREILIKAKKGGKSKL

[4] = Inhibition of miR-125b RNA (unknown origin) transfected in human PC3 cells at 10 uM after 48 hrs by Bright-Glo luciferase reporter gene assay; assay type: cell-based
HeLa [5] = assay: Inhibition of miR-182 RNA (unknown origin) transfected in human HeLa cells at 10 uM after 48 hrs by Bright-Glo luciferase reporter gene assay; assay type: cell-based
[6] = Inhibition of miR-221 RNA (unknown origin) transfected in human PC3 cells at 10 uM after 48 hrs by Bright-Glo luciferase reporter gene assay; assay type: cell-based
HeLa [7] = assay: Effect on mature miR-21 expression levels in human HeLa cells at 10 uM after 48 hrs by qRT-PCR analysis; assay type: functional, cell-based
Procedure, shortened: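 HeLa cells, 150,000 per well, grown overnight and exposed to 10 μM compound or DMSO (1% final) for 48 h at 37 °C. RNA was isolated and 100 ng reverse-transcribed with miR-21 or RNU19 TaqMan RT primers. TaqMan qPCR run for 40 cycles. Triplicate Ct values converted to levels relative to DMSO by the 2−ΔΔCt method.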

A498 [8] = assay: Decrease in mature miR-21 expression levels in human A498 cells at 10 uM after 48 hrs by qRT-PCR analysis; assay type: functional, cell-based
SK-OV-3 = assay: Decrease in mature miR-21 expression levels in human SKOV3 cells at 10 uM after 48 hrs by qRT-PCR analysis; assay type: functional, cell-based
[9] = Stabilization of pre-miR-21 RNA (unknown origin) assessed as increase in melting temperature at 10 uM by UV-spectrophotometric analysis
Procedure, shortened: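 Melting-curve analysis of precursor miR-21 RNA run with test compound, with DMSO as the reference condition and tobramycin (10 μM) as a positive control for RNA binding and stabilisation. Read-out is the shift in melting temperature of pre-miR-21 relative to the DMSO sample.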

MIA PaCa-2 = assay: Cytotoxicity against human MIAPaCa2 cells after 72 hrs by XTT assay; assay type: functional, cell-based; conditions: MIA PaCa-2, 72 h
Procedure, shortened: (§2)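 Cells seeded at 500 per well, incubated overnight, then exposed to increasing compound concentrations (0.1% DMSO final, DMSO control) in triplicate for 72 h. Activated XTT added; absorbance read at 450 nm with 630 nm background at start and after 4 h at 37 °C, 5% CO2. Change normalized to DMSO as % viability; IC50 from variable-slope sigmoidal fit; three independent measurements.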

U-87 MG = assay: Cytotoxicity against human U87 cells after 72 hrs by XTT assay; assay type: functional, cell-based, U-87MG ATCC; procedure, shortened: as §2
A498 [10] = assay: Cytotoxicity against human A498 cells after 72 hrs by XTT assay; assay type: functional, cell-based; conditions: A498, 72 h; procedure, shortened: as §2
NIH3T3 [11] = assay: Cytotoxicity against mouse NIH/3T3 cells up to 100 uM after 72 hrs by XTT assay; assay type: cell-based; conditions: nih3t3, 72 h; procedure, shortened: as §2
microRNA 21 [12] = assay: Inhibition of miR-21 RNA in human A498 cells assessed as potentiation of topotecan-induced cytotoxicity after 72 hrs by XTT assay; assay type: cell-based
Procedure, shortened: (§3)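 The chemotherapeutic agent (topotecan) was titrated while the miR-21 inhibitor was held at a fixed concentration, 0.1% DMSO final, in triplicate. Cells were seeded at 500 per well and treated after overnight attachment. After 72 h, XTT was read at 450 nm (630 nm background) at start and after 4 h. Signal normalized to DMSO; IC50 from variable-slope sigmoidal fit.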

A498 [13] = assay: Inhibition of colony formation of human A498 cells up to 10 uM after 2 weeks by crystal violet staining-based microscopic analysis; assay type: functional, cell-based
Procedure, shortened: (§4)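 A498 cells, 10,000 per well, seeded in 0.45% low-melt agarose in DMEM over a 0.7% agarose base layer, containing increasing compound concentrations or DMSO (0.1% final), in triplicate. For combinations, the inhibitor was held at 10 μM. After 2 weeks, colonies were stained with 0.1% crystal violet and imaged by z-stack microscopy. Colony counts were normalized to DMSO; IC50 from sigmoidal fit.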

microRNA 21 [14] = assay: Inhibition of miR-21 RNA in human A498 cells assessed as potentiation of topotecan-induced apoptosis by measuring increase in caspase-3/7 activity at 10 uM after 24 hrs by Caspase-Glo 3/7 assay relative to control; assay type: cell-based; set-up: scale not given: the % may be the effect or the level left
Procedure, shortened: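 A498 cells, 10,000 per well, treated after overnight attachment for 24 h with DMSO (0.1%), 400 nM topotecan, 10 μM inhibitor, or topotecan plus inhibitor at those levels. Caspase-3/7 activity read by Caspase-Glo 3/7 luminescence and normalized to DMSO. At least three independent experiments; unpaired t test.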

microRNA 21 [15] = assay: Inhibition of miR-21 RNA in human A498 cells assessed as increase in PDCD4 expression at 10 uM after 48 hrs by Western blot analysis relative to control; assay type: cell-based
Procedure, shortened: (§5)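 A498 cells, 250,000 per well, treated with 10 μM compound or DMSO (0.1%) for 48 h and lysed in RIPA buffer. Lysates were run on 10% SDS-PAGE, transferred to PVDF, and probed with rabbit anti-PTEN, anti-PDCD4 and anti-GAPDH, then HRP secondary. Chemiluminescence densitometry was normalized to GAPDH, then to DMSO.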

microRNA 21 [16] = assay: Inhibition of miR-21 RNA in human A498 cells assessed as increase in PTEN expression at 10 uM after 48 hrs by Western blot analysis relative to control; assay type: cell-based; procedure, shortened: as §5
microRNA 21 [17] = assay: Inhibition of miR-21 RNA in human A498 cells assessed as potentiation of topotecan-induced cytotoxicity by measuring topotecan IC50 at 10 uM after 72 hrs by XTT assay (reference value: 1 uM); assay type: cell-based; procedure, shortened: as §3
NIH3T3 [18] = assay: Potentiation of topotecan-induced cytotoxicity in mouse NIH/3T3 cells at 1 to 10 uM after 72 hrs by XTT assay; assay type: cell-based; conditions: nih3t3, 72 h; procedure, shortened: as §3
microRNA 21 [19] = assay: Inhibition of miR-21 RNA in human A498 cells assessed as potentiation of topotecan-induced inhibition of colony formation by measuring reduction in topotecan IC50 at 10 uM after 2 weeks by crystal violet staining-based microscopic analysis relative to topotecan alone; assay type: cell-based; procedure, shortened: as §4

C#CCOc1ccc(-c2noc(-c3nnn(-c4cccc(/C(C)=N/O)c4)c3N)n2)cc1
fold change (FC) (microRNA 21 [1]): 12.2
EC50 (microRNA 21 [2]): 5.3 µM
inhibition (microRNA 21 [2]): Dose-dependent effect
inhibition [3]: inactive
inhibition [4]: inactive
inhibition (HeLa [5]): inactive
inhibition [6]: inactive
Activity (HeLa [7]): inactive
Activity (A498 [8]): inactive
Activity (SK-OV-3): inactive
Activity [9]: inactive
IC50 (MIA PaCa-2): 6.7 µM
IC50 (U-87 MG): 3.3 µM
IC50 (A498 [10]): > 100 µM
Activity (NIH3T3 [11]): Non-Toxic
inhibition (microRNA 21 [12]): Dose-dependent effect
inhibition (A498 [13]): inactive
Activity (microRNA 21 [14]): 512%
fold change (FC) (microRNA 21 [15]): 9.5
fold change (FC) (microRNA 21 [16]): 1.5
IC50 (microRNA 21 [17]): 0.09 µM
Activity (NIH3T3 [18]): Non-Toxic
fold change (FC) (microRNA 21 [19]): 27
